{
  "source": "paper PMC4690987",
  "about": "(Journal of Medicinal Chemistry, 2015)",
  "key": {"[1]": {"test_system": "HIV-1 NL4-3 strain", "test": "Antiviral assay in HIV-1 infected TZM-bl cells", "type": "cell-based", "conditions": "for SI HIV-1 strain NL4-3: CC50 value/IC50 value", "outline": "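TZM-bl cells (HeLa expressing CD4 and CCR5, with LTR-driven luciferase and β-galactosidase) were seeded at 1 ×10^4 cells/well in DMEM/10% FBS and left to adhere overnight. Cells were infected with HIV-1 NL4-3 or BaL at MOI 0.5, treated with serial dilutions of test compound, and incubated at 37 °C for 48 h. IC50 was taken as 50% inhibition of LTR-luciferase signal. CC50 came from parallel MTT on mock-infected cells. SI = CC50/IC50.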"}, "[2]": {"test": "Cytotoxicity assay", "type": "cell-based", "conditions": "human, uninfected (mock-infected) TZM-bl cells", "outline": "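Run in parallel with the antiviral assay, under the same conditions but on uninfected TZM-bl cells (1 ×10^4 cells/well, seeded overnight, test compound in serial dilution, 37 °C, 48 h). Viability was read by MTT absorbance. CC50 was the concentration that reduced absorbance of mock-infected cells by 50%.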"}, "[3]": {"test_system": "LTR-IV G4", "test": "FRET melting assay", "type": "binding, HIV-1", "conditions": "4-fold c-exNDI:DNA molar ratio; 25 °C is the maximum increase measurable; data not shown", "outline": "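Oligonucleotide labelled with FAM at the 5′ end and TAMRA at the 3′ end, 0.25 μM, folded in lithium cacodylate buffer with 100 mM potassium, plus equimolar test compound. After equilibration at 4 °C, FAM emission was followed from 30 to 95 °C at 1 °C/min. Profiles were normalized, and Tm was the temperature at 0.5 normalized fluorescence.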"}, "[4]": {"test_system": "LTR-III G4", "test": "ESI-MS competition assay", "type": "binding, HIV-1", "conditions": "2-fold molar excess of compound", "outline": "(§1)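 G4 oligonucleotides heat-denatured and folded overnight at room temperature in 10 mM KCl, 150 mM trimethylammonium acetate pH 6.8. Equimolar pairs of G4s incubated overnight at 4 °C with 2-fold excess test compound, then injected via HPLC into ESI-MS. Binding affinity = bound/(free + bound) ×100, from reconstructed-ion chromatogram areas. Bound includes one or two ligands; free includes K+ adducts.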"}, "[5]": {"test_system": "LTR-IV G4", "test": "ESI-MS competition assay", "type": "binding, HIV-1", "conditions": "2-fold molar excess of compound", "outline": "as §1"}, "[6]": {"test_system": "hTel G4", "test": "ESI-MS competition assay", "type": "binding, human", "conditions": "2-fold molar excess of compound", "outline": "as §1"}, "[7]": {"test_system": "c-kit2 G4", "test": "ESI-MS competition assay", "type": "binding", "conditions": "2-fold molar excess of compound", "outline": "as §1"}, "[8]": {"test_system": "c-myc G4", "test": "ESI-MS competition assay", "type": "binding", "conditions": "2-fold molar excess of compound", "outline": "as §1"}, "[9]": {"molecular_target": "LTR-IV G4", "test": "SPR analysis", "parameters": "species or system HIV-1", "conditions": "read-out: KD LTR-IV G4 (SPR); 25 °C, HEPES-KCl buffer, 1:1 binding model", "outline": "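5′-biotinylated oligonucleotides folded (95 °C for 5 min, cooled to room temperature), diluted to 30 nM and captured on a streptavidin chip to about 500 RU, with an empty reference cell. Running buffer was 0.01 M HEPES pH 7.4, 0.2 M KCl, 3 mM EDTA. Test compound run at 25–200 nM, 30 μL/min, with 280 s contact and 360 s dissociation. Surface regenerated with 10 mM glycine pH 2.0. Sensorgrams buffer-corrected and fitted to a 1:1 model. At least two independent runs, χ2 below 0.2.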"}, "[10]": {"test_system": "HIV-1 NL4-3", "test": "HIV-1 entry assay", "type": "cell-based", "conditions": "TZM-bl cells, virus production at 31 h pi; 2 50–100 nM, AZT 0.5 μg/mL, DS 100 μg/mL", "outline": "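TZM-bl cells (HeLa stably expressing CD4, CCR5 and HIV-1 LTR-driven luciferase) were grown in DMEM/10% FBS. Cells were seeded at 1 × 10^4 per well and allowed to adhere overnight, then infected with HIV-1 NL4-3 at MOI 0.5 and kept at 37 °C. Test compound or reference agents were added at 0, 1 or 2 h pi. At 31 h cells were PBS-washed and virus production was read as LTR-luciferase RLU.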"}},
  "data": [
    {"compound": "CN(C)CCCn1c(=O)c2cc(Br)c3c(=O)n(CCCN(C)C)c(=O)c4c5[nH]c6ncccc6[nH]c5c(c1=O)c2c34", "note": "[Compound 8]", "values": [
      {"measurement": "SI HIV-1 strain NL4-3", "setting": "[1]", "result": 7.2},
      {"measurement": "CC50", "setting": "[2]", "result": "458 ± 54", "unit": "nM"}
    ]},
    {"compound": "CN(C)CCCn1c(=O)c2ccc3c(=O)n(CCCN(C)C)c(=O)c4c5[nH]c6cc([N+](=O)[O-])ccc6[nH]c5c(c1=O)c2c34", "note": "[Compound 4]", "values": [
      {"measurement": "stabilization (ΔTm, FRET) at 4-fold c-exNDI:DNA molar ratio", "setting": "[3]", "result": "above 25 °C"},
      {"measurement": "binding affinity LTR-III", "setting": "[4]; competing G4s LTR-III/LTR-IV", "result": 80},
      {"measurement": "binding affinity LTR-III", "setting": "[4]; competing G4s LTR-III/kit", "result": 54},
      {"measurement": "binding affinity LTR-III", "setting": "[4]; competing G4s LTR-III/myc", "result": 51},
      {"measurement": "binding affinity LTR-IV", "setting": "[5]; competing G4s LTR-III/LTR-IV", "result": 68},
      {"measurement": "binding affinity LTR-IV", "setting": "[5]; competing G4s LTR-IV/hTel", "result": 75},
      {"measurement": "binding affinity LTR-IV", "setting": "[5]; competing G4s LTR-IV/kit", "result": 55},
      {"measurement": "binding affinity LTR-IV", "setting": "[5]; competing G4s LTR-IV/myc", "result": 71},
      {"measurement": "binding affinity cell G4 (hTel)", "setting": "[6]; competing G4s LTR-III/hTel", "result": 10},
      {"measurement": "binding affinity cell G4 (hTel)", "setting": "[6]; competing G4s LTR-IV/hTel", "result": 18},
      {"measurement": "binding affinity cell G4 (kit)", "setting": "[7]; competing G4s LTR-III/kit", "result": 18},
      {"measurement": "binding affinity cell G4 (kit)", "setting": "[7]; competing G4s LTR-IV/kit", "result": 23},
      {"measurement": "binding affinity cell G4 (myc)", "setting": "[8]; competing G4s LTR-III/myc", "result": 37},
      {"measurement": "binding affinity cell G4 (myc)", "setting": "[8]; competing G4s LTR-IV/myc", "result": 45},
      {"measurement": "CC50", "setting": "[2]", "result": "188 ± 4.08", "unit": "nM"}
    ]},
    {"compound": "CN(C)CCCn1c(=O)c2cc(Br)c3c(=O)n(CCCN(C)C)c(=O)c4c5[nH]c6ccc([N+](=O)[O-])cc6[nH]c5c(c1=O)c2c34", "note": "[Compound 5]", "values": [
      {"measurement": "Kd", "setting": "[9]", "result": 5.9, "unit": "nM"},
      {"measurement": "IC50", "setting": "[1]; read-out: IC50 HIV-1 strain NL4-3, MOI 0.5, 48 h, LTR-luciferase signal", "result": "23 ± 1.3", "unit": "nM"},
      {"measurement": "CC50", "setting": "[2]", "result": "439 ± 10.7", "unit": "nM"}
    ]},
    {"compound": "CN(C)CCCNc1cc2c(=O)n(CCCN(C)C)c(=O)c3c4[nH]c5ccccc5[nH]c4c4c(=O)n(CCCN(C)C)c(=O)c1c4c23", "note": "[Compound 9]", "values": [
      {"measurement": "SI HIV-1 strain NL4-3", "setting": "[1]", "result": 2.2},
      {"measurement": "CC50", "setting": "[2]", "result": "1760 ± 62.5", "unit": "nM"}
    ]},
    {"compound": "Cc1cn([C@H]2C[C@H](N=[N+]=[N-])[C@@H](CO)O2)c(=O)[nH]c1=O", "note": "[AZT, Zidovudine]", "values": [
      {"measurement": "antiviral activity as a function of time of addition (0, 1, 2 h pi)", "setting": "[10]", "result": "maintaining activity from 0 to 2 h pi"}
    ]},
    {"compound": "C[N+](C)(C)CCCn1c(=O)c2cc(Br)c3c(=O)n(CCC[N+](C)(C)C)c(=O)c4c5[nH]c6ccccc6[nH]c5c(c1=O)c2c34.[I-].[I-]", "note": "[Compound 11]", "values": [
      {"measurement": "stabilization (ΔTm, FRET) at 4-fold c-exNDI:DNA molar ratio", "setting": "[3]", "result": "above 25 °C"},
      {"measurement": "Kd", "setting": "[9]", "result": 12.9, "unit": "nM"},
      {"measurement": "antiviral or cytotoxic activity", "setting": "[1]; HIV-1 NL4-3", "result": "did not display any antiviral or cytotoxic activity"},
      {"measurement": "CC50", "setting": "[2]", "result": "> 5000", "unit": "nM"}
    ]}
  ]
}
